# Results as given in ChEMBL document CHEMBL1649147, “Antistaphylococcal activity of dihydrophthalazine antifolates, a family of novel antibacterial drugs” (2009).
# Legend:
# [1] = test system: Staphylococcus aureus; experiment: Antibacterial activity against Staphylococcus aureus ATCC 29213 assessed as change in MIC by agar odilution method after serial passages in presence of antibiotic relative to control; format: functional, ATCC29213
# How it was run: (§1)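 Serial passage under drug. Inoculum was ~1 × 10^6 CFU/ml from overnight MHA growth, in 1 ml MHB at 35°C for 24 h. Drug ranged from 4 log2 steps above to 3 log2 steps below the MIC. […] MIC change is given as log2 steps.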
# [2] = test system: Staphylococcus epidermidis; experiment: Antibacterial activity against methicillin-resistant, Linezolid non-susceptible coagulase-negative Staphylococcus epidermidis 345 by agar dilution method; format: functional
# [3] = test system: Staphylococcus epidermidis; experiment: Antibacterial activity against methicillin-resistant coagulase-negative Staphylococcus epidermidis 074 by broth macrodilution method; format: functional
# [4] = test system: coagulase-negative staphylococci; experiment: Antibacterial activity against Tmp-susceptible coagulase-negative staphylococci by agar dilution method
# [5] = test system: Staphylococcus epidermidis; experiment: Antibacterial activity against methicillin-resistant coagulase-negative Staphylococcus epidermidis 345 by broth macrodilution method; format: functional
# [6] = test system: Staphylococcus aureus; experiment: Antibacterial activity against methicillin-susceptible Staphylococcus aureus ATCC 29213 by broth macrodilution method; format: functional; conditions: ATCC29213
# [7] = test system: Staphylococcus aureus; experiment: Antibacterial activity against methicillin-resistant Staphylococcus aureus 507 by broth macrodilution method; format: functional
# [8] = test system: Staphylococcus aureus; experiment: Antibacterial activity against Tmp-susceptible Staphylococcus aureus by agar dilution method; format: functional
# How it was run: (§2)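 MICs by agar dilution on Mueller-Hinton agar following CLSI guidelines. S. aureus ATCC 29213 and E. faecalis ATCC 29212 were run as quality controls with each set, and test-strain MICs were kept only if control MICs fell within acceptable ranges.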
# [9] = test system: coagulase-negative staphylococci; experiment: Antibacterial activity against methicillin-resistant coagulase-negative staphylococci by agar dilution method
# [10] = test system: Staphylococcus aureus; experiment: Antibacterial activity against methicillin-resistant Staphylococcus aureus ATCC 43300 by broth macrodilution method; format: functional; conditions: ATCC43300
# [11] = test system: Staphylococcus epidermidis; experiment: Antibacterial activity against methicillin-resistant coagulase-negative Staphylococcus epidermidis 197 by broth macrodilution method; format: functional
# [12] = test system: coagulase-negative staphylococci; experiment: Antibacterial activity against methicillin-susceptible coagulase-negative staphylococci by agar dilution method
# [13] = test system: Staphylococcus epidermidis; experiment: Antibacterial activity against coagulase-negative Staphylococcus epidermidis 345 by agar dilution method; format: functional; how it was run: as §2
# [14] = test system: Staphylococcus epidermidis; experiment: Antibacterial activity against coagulase-negative Staphylococcus epidermidis 345 after 10 passages in MBH without antibiotic by agar dilution method; format: functional
# How it was run: (§3)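 After drug-selective serial passage, selected clones were passaged 10 times in antibiotic-free MHB. MICs were then redetermined, and the change is expressed as log2 dilution steps.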
# [15] = test system: Staphylococcus aureus; experiment: Antibacterial activity against methicillin-resistant Staphylococcus aureus by agar dilution method; format: functional
# How it was run: (§4)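 Agar dilution on Mueller-Hinton agar per CLSI guidelines. S. aureus ATCC 29213 and E. faecalis ATCC 29212 were run with each set, and test MICs were accepted only when the control strains fell within acceptable ranges.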
# [16] = test system: Staphylococcus aureus; experiment: Antibacterial activity against methicillin-susceptible Staphylococcus aureus by agar dilution method; format: functional; how it was run: as §4
# [17] = test system: Staphylococcus aureus; experiment: Antibacterial activity against vancomycin-resistant Staphylococcus aureus VRS1 by broth macrodilution method; format: functional
# How it was run: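 Michigan VRSA strain, one of 12 staphylococci later used in time-kill studies. MIC was determined by broth macrodilution and reported in μg/ml.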
# [18] = test system: coagulase-negative staphylococci; experiment: Antibacterial activity against Tmp-resistant coagulase-negative staphylococci by agar dilution method
# [19] = test system: Staphylococcus epidermidis; experiment: Antibacterial activity against methicillin-resistant coagulase-negative Staphylococcus epidermidis 225 by broth macrodilution method; format: functional
# [20] = test system: Staphylococcus epidermidis; experiment: Antibacterial activity against coagulase-negative Staphylococcus epidermidis 057 assessed as change in MIC by agar dilution method after serial passages in presence of antibiotic relative to control; format: functional; how it was run: as §1
# [21] = test system: Staphylococcus epidermidis; experiment: Antibacterial activity against coagulase-negative Staphylococcus epidermidis 197 assessed as change in MIC by agar dilution method after serial passages in presence of antibiotic relative to control; format: functional; how it was run: as §1
# [22] = test system: Staphylococcus epidermidis; experiment: Antibacterial activity against methicillin-susceptible coagulase-negative Staphylococcus epidermidis 051 by broth macrodilution method; format: functional
# [23] = test system: Staphylococcus epidermidis; experiment: Antibacterial activity against coagulase-negative Staphylococcus epidermidis 225 after 10 passages in MBH without antibiotic by agar dilution method; format: functional; how it was run: as §3
# [24] = test system: Staphylococcus aureus; experiment: Antibacterial activity against methicillin-resistant and vancomycin-resistant Staphylococcus aureus VRS1 by agar dilution method; format: functional; how it was run: as §4
# [25] = test system: Staphylococcus epidermidis; experiment: Antibacterial activity against coagulase-negative Staphylococcus epidermidis 051 assessed as change in MIC by agar dilution method after serial passages in presence of antibiotic relative to control; format: functional; how it was run: as §1
# [26] = test system: Staphylococcus aureus; experiment: Antibacterial activity against vancomycin-resistant Staphylococcus aureus VRS1 assessed as change in MIC by agar dilution method after serial passages in presence of antibiotic relative to control; format: functional
# How it was run: (§5)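 Daily serial passage for up to 50 days at 35°C for 24 h in 1 ml MHB. […] Each transfer used 10 µl from the tube nearest the MIC (1–2 dilutions below) with the same turbidity as the drug-free control. […] MICs were measured by agar dilution, with changes given as log2 steps.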
# [27] = test system: Staphylococcus aureus; experiment: Antibacterial activity against methicillin-susceptible, vancomycin-intermediate Staphylococcus aureus 505 by broth macrodilution method; format: functional
# [28] = test system: Staphylococcus epidermidis; experiment: Antibacterial activity against coagulase-negative Staphylococcus epidermidis 345 assessed as change in MIC by agar dilution method after serial passages in presence of antibiotic relative to control; format: functional; how it was run: as §1
# [29] = test system: Staphylococcus aureus; experiment: Antibacterial activity against Staphylococcus aureus 145
# [30] = test system: Staphylococcus epidermidis; experiment: Antibacterial activity against coagulase-negative Staphylococcus epidermidis 051 assessed as change in MIC by agar dilution method after serial passages in the absence of antibiotic relative to control; format: functional; how it was run: as §3
# [31] = test system: Staphylococcus epidermidis; experiment: Antibacterial activity against coagulase-negative Staphylococcus epidermidis 345 assessed as change in MIC by agar dilution method after serial passages in the absence of antibiotic relative to control; format: functional; how it was run: as §3
# [32] = test system: Staphylococcus aureus; experiment: Antibacterial activity against methicillin-susceptible Staphylococcus aureus ATCC 29213 after 50 passages by agar dilution method; format: functional; conditions: ATCC29213; how it was run: as §5
# [33] = test system: Staphylococcus aureus; experiment: Antibacterial activity against Staphylococcus aureus 145 assessed as change in MIC by agar dilution method after serial passages in the absence of antibiotic relative to control; format: functional; how it was run: as §3
# [34] = test system: Staphylococcus aureus; experiment: Antibacterial activity against Staphylococcus aureus ATCC 43300 assessed as change in MIC by agar dilution method after serial passages in presence of antibiotic relative to control; format: functional; how it was run: as §1
# [35] = test system: Staphylococcus epidermidis; experiment: Antibacterial activity against methicillin-susceptible coagulase-negative Staphylococcus epidermidis 057 by broth macrodilution method; format: functional
# [36] = test system: Staphylococcus epidermidis; experiment: Antibacterial activity against coagulase-negative Staphylococcus epidermidis 051 by agar dilution method; format: functional; how it was run: as §2
# [37] = test system: Staphylococcus aureus; experiment: Antibacterial activity against methicillin-susceptible Staphylococcus aureus 505 by broth macrodilution method; format: functional
# [38] = test system: Staphylococcus aureus; experiment: Antibacterial activity against Staphylococcus aureus 505 assessed as change in MIC by agar dilution method after serial passages in presence of antibiotic relative to control; format: functional; how it was run: as §1
# [39] = test system: Staphylococcus aureus; experiment: Antibacterial activity against Staphylococcus aureus 145 assessed as change in MIC by agar dilution method after serial passages in presence of antibiotic relative to control; format: functional; how it was run: as §1
smiles,measurement,setting,value
COc1ncc(C2c3ccccc3C=NN2C(=O)/C=C/c2cc(Cc3cnc(N)nc3N)cc(OC)c2OC)cn1 (stereo not given),fold change (FC),[1],8
same,MIC,[2],0.125 µg/mL
same,MIC,[3],0.06 µg/mL
same,MIC50,[4],0.016 µg/mL
same,MIC90,[4],0.03 µg/mL
same,MIC,[5],0.06 µg/mL
same,MIC,[6],0.03 µg/mL
same,MIC,[7],0.06 µg/mL
same,MIC50,[8],0.03 µg/mL
same,MIC90,[8],0.03 µg/mL
same,MIC50,[9],0.06 µg/mL
same,MIC90,[9],0.5 µg/mL
same,MIC,[10],0.03 µg/mL
same,MIC,[11],0.008 µg/mL
same,MIC90,[12],0.06 µg/mL
same,MIC,[13],0.125 µg/mL
same,MIC,[14],2 µg/mL
same,MIC50,[15],0.03 µg/mL
same,MIC90,[15],0.25 µg/mL
same,MIC50,[16],0.03 µg/mL
same,MIC90,[16],0.25 µg/mL
same,MIC,[17],1 µg/mL
same,MIC50,[18],0.125 µg/mL
same,MIC90,[18],0.5 µg/mL
same,MIC,[19],0.25 µg/mL
same,fold change (FC),[20],4
same,fold change (FC),[21],5
same,MIC,[22],0.125 µg/mL
same,MIC,[23],8 µg/mL
same,MIC,[24],0.5 µg/mL
same,fold change (FC),[25],8
same,fold change (FC),[26],9
same,MIC,[27],0.016 µg/mL
same,fold change (FC),[28],7
same,MIC,[29],0.5 µg/mL
same,fold change (FC),[30],-2
same,fold change (FC),[31],-3
same,MIC,[32],8 µg/mL
same,fold change (FC),[33],-4
same,fold change (FC),[34],7
same,MIC,[35],8 µg/mL
same,MIC,[36],0.25 µg/mL
same,MIC,[37],0.03 µg/mL
same,fold change (FC),[38],6
same,fold change (FC),[39],9
COc1cc(Cc2cnc(N)nc2N)cc(/C=C/C(=O)N2N=Cc3ccccc3C2c2cnc(N(C)C)nc2)c1OC (stereo not given),fold change (FC),[1],3
same,MIC,[2],0.06 µg/mL
same,MIC,[3],0.06 µg/mL
same,MIC50,[4],0.016 µg/mL
same,MIC90,[4],0.03 µg/mL
same,MIC,[5],0.06 µg/mL
same,MIC,[6],0.06 µg/mL
same,MIC,[7],0.125 µg/mL
same,MIC50,[8],0.03 µg/mL
same,MIC90,[8],0.03 µg/mL
same,MIC50,[9],0.06 µg/mL
same,MIC90,[9],0.5 µg/mL
same,MIC,[10],0.03 µg/mL
same,MIC,[11],0.03 µg/mL
same,MIC90,[12],0.03 µg/mL
same,MIC,[13],0.06 µg/mL
same,MIC,[14],2 µg/mL
same,MIC50,[15],0.03 µg/mL
same,MIC90,[15],0.125 µg/mL
same,MIC50,[16],0.03 µg/mL
same,MIC90,[16],0.25 µg/mL
same,MIC,[17],0.5 µg/mL
same,MIC50,[18],0.125 µg/mL
same,MIC90,[18],0.5 µg/mL
same,MIC,[19],0.125 µg/mL
same,fold change (FC),[20],5
same,fold change (FC),[21],1
same,MIC,[22],0.125 µg/mL
same,MIC,[23],2 µg/mL
same,MIC,[24],0.25 µg/mL
same,fold change (FC),[25],11
same,fold change (FC),[26],10
same,MIC,[27],0.03 µg/mL
same,fold change (FC),[28],12
same,MIC,[29],0.25 µg/mL
same,fold change (FC),[30],-6
same,fold change (FC),[31],-7
same,MIC,[32],0.5 µg/mL
same,fold change (FC),[33],0
same,fold change (FC),[34],5
same,MIC,[35],4 µg/mL
same,MIC,[36],0.125 µg/mL
same,MIC,[37],0.125 µg/mL
same,fold change (FC),[38],8
same,fold change (FC),[39],10
